Assay results published in ChEMBL document CHEMBL4229458, “Lipid accumulation inhibitory activities of novel isoxazole-based chenodeoxycholic acids: Design, synthesis and preliminary mechanism study” (Bioorg Med Chem Lett, 2018).
Activity calls are given as the source filed them. The rule behind the calls is not given here.

Experiments:
3T3-L1 [1] = experiment: Cytotoxicity against mouse 3T3L1 cells assessed as decrease in cell viability at 10 uM after 48 hrs by MTT assay; assay type: cell-based; details: 3t3-l1, 48 h
In short: (§1)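 3T3-L1 preadipocytes given 5, 10, 20 and 40 μM for 48 h, with 1% DMSO as control. Viability measured by MTT. Mean ± SD of two independent experiments.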

3T3-L1 [2] = experiment: Inhibition of lipid accumulation in mouse 3T3L1 cells at 10 uM by oil red o staining-based assay; assay type: functional
In short: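 3T3-L1 preadipocytes differentiated for 6 days into mature adipocytes, then treated at 10 μM. Intracellular lipid stained with Oil Red O and quantified relative to vehicle. Mean ± SD of two independent experiments.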

3T3-L1 [3] = experiment: Cytotoxicity against mouse 3T3L1 cells assessed as decrease in cell viability at 40 uM after 48 hrs by MTT assay; assay type: cell-based; details: 3t3-l1, 48 h; in short: as §1
HepG2 = experiment: Cytotoxicity against human HepG2 cells assessed as decrease in cell viability at 5 to 80 uM after 48 hrs by MTT assay; assay type: cell-based; details: hepg2, 48 h
In short: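 HepG2 cells exposed to 5, 10, 20, 40 and 80 μM for 48 h. Viability read by MTT.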

[4] = biological target: T1, Bile acid receptor (Homo sapiens) (UniProt Q96RI1); experiment: Activation of FXR in human HepG2 cells assessed as upregulation of SHP mRNA expression at 10 uM by RT-PCR method; assay type: cell-based
T1 sequence (whole entry): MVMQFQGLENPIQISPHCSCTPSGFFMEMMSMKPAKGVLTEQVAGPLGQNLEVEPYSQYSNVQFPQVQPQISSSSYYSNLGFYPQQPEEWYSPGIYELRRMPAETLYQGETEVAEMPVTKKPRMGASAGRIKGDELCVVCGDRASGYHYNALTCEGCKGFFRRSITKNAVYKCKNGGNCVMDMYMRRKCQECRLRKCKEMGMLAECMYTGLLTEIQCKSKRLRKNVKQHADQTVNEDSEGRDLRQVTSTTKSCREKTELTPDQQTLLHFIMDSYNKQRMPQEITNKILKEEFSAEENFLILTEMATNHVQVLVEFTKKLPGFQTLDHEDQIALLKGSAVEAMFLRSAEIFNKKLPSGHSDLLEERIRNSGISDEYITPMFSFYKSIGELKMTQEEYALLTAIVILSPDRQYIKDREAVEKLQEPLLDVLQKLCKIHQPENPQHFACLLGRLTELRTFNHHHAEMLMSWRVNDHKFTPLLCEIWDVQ
In short: (§2)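 HepG2 cells treated at 10 μM. mRNA of FXR, SHP and SREBP-1c quantified by real-time PCR against vehicle (0.1% DMSO). Mean ± SEM, n = 3.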

[5] = biological target: T1, Bile acid receptor (Homo sapiens); experiment: Activation of FXR in human HepG2 cells assessed as upregulation of FXR mRNA expression at 10 uM by RT-PCR method; assay type: cell-based; in short: as §2
[6] = biological target: T1, Bile acid receptor (Homo sapiens); experiment: Activation of FXR in human HepG2 cells assessed as downregulation of SREBP-1c mRNA expression at 10 uM by RT-PCR method; assay type: cell-based; in short: as §2

Compound	Activity (3T3-L1 [1])	inhibition (3T3-L1 [2])	Activity (3T3-L1 [3])	Activity (HepG2)	Activity [4]	inhibition at 10 µM (3T3-L1 [2])	Activity [5]	Activity [6]
CCNC(=O)CC[C@@H](C)[C@H]1CC[C@H]2[C@@H]3[C@H](O)C[C@@H]4C[C@@H](NC(=O)c5c(C)noc5C)CC[C@]4(C)[C@H]3CC[C@]12C	Non-Toxic	Active	Non-Toxic					
COC(=O)CC[C@@H](C)[C@H]1CC[C@H]2[C@@H]3[C@H](O)C[C@@H]4C[C@@H](NC(=O)c5c(C)noc5C)CC[C@]4(C)[C@H]3CC[C@]12C	Non-Toxic	Active	Non-Toxic					
Cc1noc(C)c1C(=O)N[C@H]1CC[C@@]2(C)[C@@H](C1)C[C@@H](O)[C@@H]1[C@@H]2CC[C@]2(C)[C@@H]([C@H](C)CCC(N)=O)CC[C@@H]12	Non-Toxic	Active	Non-Toxic					
Cc1noc(C)c1C(=O)N[C@H]1CC[C@@]2(C)[C@@H](C1)C[C@@H](O)[C@@H]1[C@@H]2CC[C@]2(C)[C@@H]([C@H](C)CCC(=O)Nc3ccc(F)cc3)CC[C@@H]12	Non-Toxic	Active	Non-Toxic					
CC(=O)Nc1ccc(NC(=O)CC[C@@H](C)[C@H]2CC[C@H]3[C@@H]4[C@H](O)C[C@@H]5C[C@@H](NC(=O)c6c(C)noc6C)CC[C@]5(C)[C@H]4CC[C@]23C)cc1	Non-Toxic	Active	Toxic					
C[C@H](CCC(=O)O)[C@H]1CC[C@H]2[C@@H]3[C@H](O)C[C@@H]4C[C@H](O)CC[C@]4(C)[C@H]3CC[C@]12C		Active						
CNC(=O)CC[C@@H](C)[C@H]1CC[C@H]2[C@@H]3[C@H](O)C[C@@H]4C[C@@H](NC(=O)c5c(C)noc5C)CC[C@]4(C)[C@H]3CC[C@]12C	Non-Toxic		Non-Toxic	Non-Toxic	Active	30.5%	Active	Active
Cc1noc(C)c1C(=O)N[C@H]1CC[C@@]2(C)[C@@H](C1)C[C@@H](O)[C@@H]1[C@@H]2CC[C@]2(C)[C@@H]([C@H](C)CCC(=O)Nc3ccc(Cl)cc3)CC[C@@H]12	Non-Toxic	Active	Non-Toxic					
CC(C)c1onc(-c2c(Cl)cccc2Cl)c1COc1ccc(/C=C/c2cccc(C(=O)O)c2)c(Cl)c1				Non-Toxic	Active		Active	Active
Cc1noc(C)c1C(=O)N[C@H]1CC[C@@]2(C)[C@@H](C1)C[C@@H](O)[C@@H]1[C@@H]2CC[C@]2(C)[C@@H]([C@H](C)CCC(=O)Nc3cccc(Cl)c3)CC[C@@H]12	Non-Toxic	Active	Non-Toxic					
Cc1noc(C)c1C(=O)N[C@H]1CC[C@@]2(C)[C@@H](C1)C[C@@H](O)[C@@H]1[C@@H]2CC[C@]2(C)[C@@H]([C@H](C)CCC(=O)NCC(=O)O)CC[C@@H]12	Non-Toxic	Active	Non-Toxic					
Cc1noc(C)c1C(=O)N[C@H]1CC[C@@]2(C)[C@@H](C1)C[C@@H](O)[C@@H]1[C@@H]2CC[C@]2(C)[C@@H]([C@H](C)CCC(=O)O)CC[C@@H]12	Non-Toxic	Active	Non-Toxic					
